≈ marks a conversion by molar mass, not a printed value.
Tests used:
[1] = biological target: Trace amine-associated receptor 1 (Rattus norvegicus, UniProt Q923Y9); experiment: Agonist activity at rat TAAR1 receptor expressed in HEK293 cells after 30 mins; assay type: functional, cell-based
[2] = biological target: Trace amine-associated receptor 1 (Rattus norvegicus) (UniProt Q923Y9); experiment: Agonist activity at rat TAAR1 receptor expressed in HEK293 cells after 30 mins relative to control; assay type: functional, cell-based
Sequence of Trace amine-associated receptor 1 (Rattus norvegicus) (Q923Y9 whole entry): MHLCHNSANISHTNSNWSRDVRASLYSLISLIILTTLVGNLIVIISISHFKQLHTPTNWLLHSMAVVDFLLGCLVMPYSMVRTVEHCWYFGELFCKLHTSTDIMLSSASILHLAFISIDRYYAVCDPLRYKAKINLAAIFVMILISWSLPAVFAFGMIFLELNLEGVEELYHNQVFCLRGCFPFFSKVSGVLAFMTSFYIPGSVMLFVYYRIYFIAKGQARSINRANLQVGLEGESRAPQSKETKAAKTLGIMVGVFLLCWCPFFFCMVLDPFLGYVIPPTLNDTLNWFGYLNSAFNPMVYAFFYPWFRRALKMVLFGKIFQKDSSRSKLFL

[3] = biological target: Trace amine-associated receptor 1 (Mus musculus, UniProt Q923Y8); experiment: Agonist activity at mouse TAAR1 receptor expressed in HEK293 cells after 30 mins; assay type: functional, cell-based
Sequence of Trace amine-associated receptor 1 (Mus musculus, UniProt Q923Y8) (Q923Y8 whole entry): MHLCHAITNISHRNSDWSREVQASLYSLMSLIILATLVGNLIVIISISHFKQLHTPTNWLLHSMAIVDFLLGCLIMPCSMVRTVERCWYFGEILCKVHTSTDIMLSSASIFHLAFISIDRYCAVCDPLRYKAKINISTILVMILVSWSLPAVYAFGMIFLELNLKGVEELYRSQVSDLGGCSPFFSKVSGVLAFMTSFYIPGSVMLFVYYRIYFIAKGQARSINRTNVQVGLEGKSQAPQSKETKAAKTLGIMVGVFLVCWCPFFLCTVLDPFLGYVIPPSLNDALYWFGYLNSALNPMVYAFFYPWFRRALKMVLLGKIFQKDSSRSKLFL

[4] = biological target: Trace amine-associated receptor 1 (Mus musculus) (UniProt Q923Y8); experiment: Agonist activity at mouse TAAR1 receptor expressed in HEK293 cells after 30 mins relative to control; assay type: functional, cell-based
Sequence of Trace amine-associated receptor 1 (Mus musculus) (Q923Y8 whole entry): as above

[5] = biological target: T1, Trace amine-associated receptor 1 (Homo sapiens, UniProt Q96RJ0); experiment: Displacement of (S)-4-(2,4-difluorophenyl-3-tritio) -4,5-dihydro-2-oxazolamine from human TAAR1 receptor expressed in HEK293 cells after 90 mins by beta counting analysis; assay type: cell-based
T1 sequence (Q96RJ0 whole entry): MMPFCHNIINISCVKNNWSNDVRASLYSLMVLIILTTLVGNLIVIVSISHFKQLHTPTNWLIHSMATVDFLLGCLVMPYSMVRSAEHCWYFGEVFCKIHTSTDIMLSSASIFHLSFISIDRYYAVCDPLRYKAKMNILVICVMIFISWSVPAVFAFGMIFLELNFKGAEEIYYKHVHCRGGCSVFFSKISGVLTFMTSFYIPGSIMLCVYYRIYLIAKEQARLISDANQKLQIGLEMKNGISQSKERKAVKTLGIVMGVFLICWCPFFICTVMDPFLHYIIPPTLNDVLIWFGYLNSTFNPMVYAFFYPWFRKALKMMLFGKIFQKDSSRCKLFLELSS

[6] = test system: CHL; experiment: Selectivity ratio of Ki for human adrenergic alpha2A receptor expressed in CHL cells to Ki for human TAAR1 receptor; assay type: cell-based
[7] = Clearance in mouse at 5 mg/kg, iv; assay type: ADME, organism-based; design: dose 5 mg/kg, route intravenous; conditions: in vivo
[8] = test system: Liver microsomes; experiment: Intrinsic clearance in human liver microsomes assessed per mg protein; assay type: ADME, Microsome
[9] = Fraction unbound in mouse plasma; assay type: ADME, cell-free
[10] = Volume of distribution at steady state in rat at 4.8 mg/kg, iv; assay type: ADME, organism-based; design: dose 4.8 mg/kg, route intravenous; conditions: in vivo, read-out: Vdss
[11] = Half life in rat at 3.8 mg/kg, po; assay type: ADME, organism-based; design: dose 3.8 mg/kg, route oral; conditions: in vivo
[12] = Ratio of drug level in brain to plasma in rat at 4.8 mg/kg, iv; assay type: ADME, organism-based; design: dose 4.8 mg/kg, route intravenous; conditions: brain and plasma, read-out: BPR
[13] = Permeability of the compound by PAMPA assay; assay type: ADME; conditions: read-out: permeability
[14] = Ratio of drug level in brain to plasma in mouse at 5 mg/kg, iv; assay type: ADME, organism-based; design: dose 5 mg/kg, route intravenous; conditions: brain and plasma, read-out: BPR
[15] = Volume of distribution at steady state in mouse at 5 mg/kg, iv; assay type: ADME, organism-based; design: dose 5 mg/kg, route intravenous; conditions: in vivo, read-out: Vdss
[16] = Fraction unbound in rat plasma; assay type: ADME, cell-free
[17] = Dissociation constant, pKa of the compound; assay type: physicochemical
[18] = test system: Rattus norvegicus; experiment: Inhibition of cocaine-induced hyperlocomotion in po dosed Wistar rat assessed as reduction in locomotor activity after 30 mins; assay type: functional, organism-based
Procedure, shortened: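 Rats were pretreated orally with several doses of test compound. Hyperlocomotion was then induced with cocaine at 20 mg/kg i.p., and the reduction in locomotor activity was recorded.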

[19] = Lipophilicity, log D of the compound; assay type: physicochemical; conditions: octanol/water
Procedure, shortened: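 Distribution coefficient (logD) measured at pH 7.4.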

[20] = Clearance in rat at 4.8 mg/kg, iv; assay type: ADME, organism-based; design: dose 4.8 mg/kg, route intravenous; conditions: in vivo
[21] = Cmax in mouse at 10 mg/kg, po; assay type: ADME, organism-based; design: dose 10 mg/kg, route oral; conditions: in vivo
[22] = Oral bioavailability in rat at 3.8 mg/kg; assay type: ADME, organism-based; conditions: in vivo
[23] = Thermodynamic solubility of the compound at pH 6.5; assay type: physicochemical; conditions: buffer, read-out: Therm_solubility
Procedure, shortened: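 Thermodynamic solubility determined using solid material, with the final pH being 6.5; value expressed in µg/ml.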

[24] = Half life in mouse at 10 mg/kg, po; assay type: ADME, organism-based; design: dose 10 mg/kg, route oral; conditions: in vivo
[25] = test system: Liver; experiment: Intrinsic clearance in mouse liver microsomes assessed per mg protein; assay type: ADME, Microsome
[26] = Cmax in rat at 3.8 mg/kg, po; assay type: ADME, organism-based; design: dose 3.8 mg/kg, route oral; conditions: in vivo
[27] = test system: Liver microsomes; experiment: Intrinsic clearance in rat liver microsomes assessed per mg protein; assay type: ADME, Microsome
[28] = Oral bioavailability in mouse at 10 mg/kg; assay type: ADME, organism-based; conditions: in vivo

Sequence of Trace amine-associated receptor 1 (Rattus norvegicus, UniProt Q923Y9) (Q923Y9 whole entry): as the sequence (Q923Y9 whole entry) above

Structure (SMILES): COc1cccc(N(Cc2cnc[nH]2)C(C)C)c1
- EC50 [1]: 61 nM
- Emax [2]: 25%
- EC50 [3]: 72 nM
- Emax [4]: 55%

Structure (SMILES): CC(C)N(Cc1cnc[nH]1)c1cccc(Cl)c1
- EC50 [1]: 27 nM
- Emax [2]: 22%
- EC50 [3]: 10 nM
- Emax [4]: 50%

Structure (SMILES): CC(C)N(Cc1cnc[nH]1)c1ccccc1
- EC50 [1]: 7.3 nM
- Emax [2]: 34%
- EC50 [3]: 28 nM
- Emax [4]: 45%

Structure (SMILES): c1ccc2c(c1)CCCN2Cc1cnc[nH]1
- Ki [5]: 12 nM

Structure (SMILES): c1ccc(NCc2ncc[nH]2)cc1
- Ki [5]: 4250 nM
- Ratio Ki [6]: 0.2

Structure (SMILES): Clc1cccc(Cl)c1Cc1ncc[nH]1
- Ki [5]: 1390 nM
- Ratio Ki [6]: 0.7

Structure (SMILES): CN(Cc1ncc[nH]1)c1ccccc1
- Ki [5]: 1270 nM
- Ratio Ki [6]: 0.2

Structure (SMILES): CC(C)N(Cc1cnc[nH]1)c1ccc(Cl)cc1
- clearance [7]: 24 mL/min/kg
- EC50 [1]: 25 nM
- Emax [2]: 24%
- CLint [8]: 18 µL/min/mg
- fraction unbound [9]: 0.08
- Vd [10]: 4.1 L/kg
- half-life [11]: 1 h
- Emax [4]: 26%
- Kp [12]: 6.6
- Papp [13]: 2.7 ×10⁻⁶ cm/s
- Kp [14]: 0.6
- Vd [15]: 2 L/kg
- fraction unbound [16]: 0.06
- pKa [17]: 3.5
- inhibition [18]: Dose-dependent effect
- logD [19]: 3.3
- clearance [20]: 40 mL/min/kg
- Cmax [21]: 1740 ng/mL
- bioavailability [22]: 66%
- solubility thermodynamic [23]: 97 µg/mL (≈ 388 µM)
- half-life [24]: 1.8 h
- CLint [25]: 17.5 µL/min/mg
- Cmax [26]: 519 ng/mL
- CLint [27]: 70 µL/min/mg
- bioavailability [28]: 86%

Structure (SMILES): CC(C)N(Cc1ncc[nH]1)c1cccc(Cl)c1
- EC50 [1]: 400 nM
- Emax [2]: 60%
- EC50 [3]: 500 nM
- Emax [4]: 54%

Structure (SMILES): c1ccc(CC2=NCCN2)cc1 [TOLAZOLINE]
- Ki [5]: 1640 nM
- Ratio Ki [6]: 0.06

Structure (SMILES): CC(C)N(Cc1cnc[nH]1)c1cc(Cl)cc(Cl)c1
- Ki [5]: 4 nM
- Ratio Ki [6]: 37

Structure (SMILES): FC(F)(F)c1cccc(C(F)(F)F)c1Cc1ncc[nH]1
- Ki [5]: 13300 nM

Structure (SMILES): COc1cccc(N(Cc2cnc[nH]2)C(C)C)n1
- EC50 [1]: 25 nM
- Emax [2]: 18%
- Emax [4]: 35%

Structure (SMILES): c1ccc2c(c1)CCCN2Cc1c[nH]cn1
- Ratio Ki [6]: 4

Reference: ChEMBL document CHEMBL2203234, “Optimisation of imidazole compounds as selective TAAR1 agonists: discovery of RO5073012” (Bioorg Med Chem Lett, 2012)
